ChEMBL document CHEMBL3414429, “3,4-diaminobenzoic acid derivatives as inhibitors of the oxytocinase subfamily of M1 aminopeptidases with immune-regulating properties” (J Med Chem, 2015)
The source made the active and inactive calls. The rule behind the calls is not given here.

Tests used:
[1] = target: T1, Endoplasmic reticulum aminopeptidase 2 (Homo sapiens, UniProt Q6P179); test: Inhibition of human recombinant ERAP2 expressed in baculovirus infected cabbage looper ovary Hi5 cells using L-arginyl-7-amido-4-methyl coumarin as substrate up to 100 uM after 5 to 10 mins by fluorescence assay; conditions: BTI-TN-5B1-4
Outline: (§1)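 Recombinant human enzymes made in baculovirus-infected Hi5 cells, kept in 10 mM HEPES pH 7, 100 mM NaCl, 10% glycerol. ERAP1 30 nM, ERAP2 6 nM or IRAP 6 nM with 50 μM substrate (L-AMC for ERAP1 and IRAP, R-AMC for ERAP2) and varied inhibitor. Fluorescence rise followed at ex 380/em 460; IC50 from fit of activity against inhibitor concentration.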

[2] = target: T2, Endoplasmic reticulum aminopeptidase 1 (Homo sapiens, UniProt Q9NZ08); test: Inhibition of human recombinant ERAP1 expressed in baculovirus infected […] using L-leucine-7-amido-4-methyl coumarin as substrate up to 100 uM after 5 to 10 mins by fluorescence assay; outline: as §1
[3] = target: T1, Endoplasmic reticulum aminopeptidase 2; test: Inhibition of human recombinant ERAP2 expressed in baculovirus infected cabbage looper ovary Hi5 cells using L-arginyl-7-amido-4-methyl coumarin as substrate after 5 to 10 mins by fluorescence assay; set-up: species or system Female gonad, BTI-TN-5B1-4
[4] = target: T2, Endoplasmic reticulum aminopeptidase 1; test: Inhibition of human recombinant ERAP1 expressed in baculovirus infected Sf9 cells using L-leucine-7-amido-4-methyl coumarin as substrate after 5 to 10 mins by fluorescence assay
[5] = target: Leucyl-cystinyl aminopeptidase (Homo sapiens, UniProt Q9UIQ6); test: Inhibition of human recombinant IRAP expressed in baculovirus infected cabbage looper ovary Hi5 cells using L-leucine-7-amido-4-methyl coumarin as substrate up to 100 uM after 5 to 10 mins by fluorescence assay; conditions: BTI-TN-5B1-4; outline: as §1
Leucyl-cystinyl aminopeptidase, sequence (Q9UIQ6 whole entry): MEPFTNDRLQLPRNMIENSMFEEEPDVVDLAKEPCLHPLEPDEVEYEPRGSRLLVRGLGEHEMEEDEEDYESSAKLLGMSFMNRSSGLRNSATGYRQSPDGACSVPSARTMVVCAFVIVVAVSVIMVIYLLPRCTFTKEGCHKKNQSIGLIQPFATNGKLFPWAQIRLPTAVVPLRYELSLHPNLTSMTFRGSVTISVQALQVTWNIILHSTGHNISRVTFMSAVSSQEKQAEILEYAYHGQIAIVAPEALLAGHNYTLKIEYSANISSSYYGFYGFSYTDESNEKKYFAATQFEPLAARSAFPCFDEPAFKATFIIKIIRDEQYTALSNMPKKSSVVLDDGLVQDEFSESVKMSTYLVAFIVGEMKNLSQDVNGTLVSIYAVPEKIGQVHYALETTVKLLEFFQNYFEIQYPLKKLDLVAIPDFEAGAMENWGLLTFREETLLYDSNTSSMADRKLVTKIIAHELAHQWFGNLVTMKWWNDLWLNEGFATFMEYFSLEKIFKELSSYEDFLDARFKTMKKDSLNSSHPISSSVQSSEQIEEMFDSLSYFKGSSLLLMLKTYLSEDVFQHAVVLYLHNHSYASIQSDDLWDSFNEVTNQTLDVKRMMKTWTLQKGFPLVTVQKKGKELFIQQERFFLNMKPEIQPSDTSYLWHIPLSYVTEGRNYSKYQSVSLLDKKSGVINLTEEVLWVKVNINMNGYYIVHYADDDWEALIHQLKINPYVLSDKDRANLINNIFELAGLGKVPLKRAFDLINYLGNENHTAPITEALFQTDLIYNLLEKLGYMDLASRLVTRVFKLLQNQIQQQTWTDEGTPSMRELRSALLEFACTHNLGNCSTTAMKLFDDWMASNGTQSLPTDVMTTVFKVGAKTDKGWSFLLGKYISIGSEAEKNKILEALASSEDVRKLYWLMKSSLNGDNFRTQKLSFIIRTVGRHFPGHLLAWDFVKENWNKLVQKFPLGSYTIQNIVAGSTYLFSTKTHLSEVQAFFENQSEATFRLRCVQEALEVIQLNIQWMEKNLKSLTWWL

T2 sequence (Q9NZ08 whole entry): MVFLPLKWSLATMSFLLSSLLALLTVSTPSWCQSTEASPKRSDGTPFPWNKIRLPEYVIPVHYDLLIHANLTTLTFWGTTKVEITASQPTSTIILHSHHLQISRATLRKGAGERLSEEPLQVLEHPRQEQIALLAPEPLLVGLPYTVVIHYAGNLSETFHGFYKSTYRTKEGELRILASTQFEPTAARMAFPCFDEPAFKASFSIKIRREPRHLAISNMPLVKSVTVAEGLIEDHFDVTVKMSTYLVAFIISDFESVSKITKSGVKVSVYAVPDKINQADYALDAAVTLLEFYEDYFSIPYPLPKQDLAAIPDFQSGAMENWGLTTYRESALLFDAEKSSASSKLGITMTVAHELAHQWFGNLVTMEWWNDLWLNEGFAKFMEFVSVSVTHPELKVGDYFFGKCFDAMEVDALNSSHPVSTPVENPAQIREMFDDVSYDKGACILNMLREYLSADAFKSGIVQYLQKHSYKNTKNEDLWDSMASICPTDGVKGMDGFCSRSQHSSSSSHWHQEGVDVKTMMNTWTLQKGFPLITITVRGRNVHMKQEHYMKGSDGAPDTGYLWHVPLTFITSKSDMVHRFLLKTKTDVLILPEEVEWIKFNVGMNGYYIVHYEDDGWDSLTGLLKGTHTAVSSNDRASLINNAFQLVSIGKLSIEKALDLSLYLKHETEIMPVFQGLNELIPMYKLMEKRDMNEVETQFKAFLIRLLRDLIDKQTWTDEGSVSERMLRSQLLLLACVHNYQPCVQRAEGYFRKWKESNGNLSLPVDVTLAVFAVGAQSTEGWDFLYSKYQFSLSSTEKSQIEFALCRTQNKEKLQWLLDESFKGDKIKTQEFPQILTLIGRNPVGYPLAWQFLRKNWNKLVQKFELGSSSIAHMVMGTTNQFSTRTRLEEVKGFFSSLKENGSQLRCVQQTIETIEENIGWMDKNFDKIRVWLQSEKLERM
T1 sequence (Q6P179 whole entry): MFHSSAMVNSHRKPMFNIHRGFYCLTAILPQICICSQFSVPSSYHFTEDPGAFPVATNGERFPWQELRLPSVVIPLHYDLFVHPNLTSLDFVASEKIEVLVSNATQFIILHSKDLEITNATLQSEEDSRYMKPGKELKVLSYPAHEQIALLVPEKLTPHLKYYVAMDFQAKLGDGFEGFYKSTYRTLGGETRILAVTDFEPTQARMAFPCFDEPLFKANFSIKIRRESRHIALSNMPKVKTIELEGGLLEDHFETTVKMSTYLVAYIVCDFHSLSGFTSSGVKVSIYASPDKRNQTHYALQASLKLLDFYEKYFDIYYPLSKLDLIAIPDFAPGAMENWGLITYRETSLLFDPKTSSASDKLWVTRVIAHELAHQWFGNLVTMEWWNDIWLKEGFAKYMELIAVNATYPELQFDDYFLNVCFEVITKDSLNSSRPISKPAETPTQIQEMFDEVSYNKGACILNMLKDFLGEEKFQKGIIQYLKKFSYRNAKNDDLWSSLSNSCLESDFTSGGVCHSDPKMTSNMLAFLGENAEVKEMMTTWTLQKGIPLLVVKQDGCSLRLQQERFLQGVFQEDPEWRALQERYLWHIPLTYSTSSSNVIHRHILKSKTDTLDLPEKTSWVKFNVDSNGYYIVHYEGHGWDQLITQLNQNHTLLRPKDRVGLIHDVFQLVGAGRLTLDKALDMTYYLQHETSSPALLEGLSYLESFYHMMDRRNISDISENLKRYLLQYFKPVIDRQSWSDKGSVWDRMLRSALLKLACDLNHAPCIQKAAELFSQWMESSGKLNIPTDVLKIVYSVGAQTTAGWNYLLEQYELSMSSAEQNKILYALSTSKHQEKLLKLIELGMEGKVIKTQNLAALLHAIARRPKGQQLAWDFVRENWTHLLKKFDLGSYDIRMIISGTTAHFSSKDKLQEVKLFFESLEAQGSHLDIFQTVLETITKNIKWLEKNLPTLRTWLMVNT

COC(=O)c1ccc(N)c(NC(=O)[C@@H](N)CCc2ccc(OCc3ccccc3)cc2)c1
inhibition [1]: inactive
inhibition [2]: inactive

CCCC[C@H](N)C(=O)Nc1ccc(C(=O)OC)cc1N
inhibition [2]: inactive

COC(=O)c1ccc(N)c(NC(=O)[C@@H](N)Cc2ccc(OCc3ccccc3)cc2)c1
inhibition [1]: inactive
inhibition [2]: inactive

CC(C)[C@H](NC(=O)c1ccc(NC(=O)[C@@H](N)CCc2ccccc2)c(N)c1)C(=O)O
IC50 [3]: > 100 µM
inhibition [2]: inactive

COC(=O)[C@H](CCCCN)NC(=O)c1ccc(NC(=O)[C@@H](N)CCCNC(=N)N)c(N)c1
inhibition [2]: inactive

COC(=O)c1ccc(N)c(NC(=O)[C@@H](N)CCc2ccc(O)cc2)c1
inhibition [1]: inactive
IC50 [4]: > 100 µM

COC(=O)c1ccc(NC(=O)[C@@H](N)Cc2ccc(OCc3ccccc3)cc2)c(N)c1
inhibition [1]: inactive
inhibition [2]: inactive

CC(C)C[C@H](N)C(=O)Nc1cc(C(=O)O)ccc1N
inhibition [1]: inactive
inhibition [2]: inactive
inhibition [5]: inactive

COC(=O)[C@H](CCCCN)NC(=O)c1ccc(NC(=O)[C@@H](N)CCc2ccccc2)c(N)c1
inhibition [1]: inactive
inhibition [2]: inactive

NCCCC[C@H](NC(=O)c1ccc(N)c(NC(=O)[C@@H](N)Cc2ccccc2)c1)C(=O)O
inhibition [2]: inactive

COC(=O)c1ccc(N)c(NC(=O)[C@@H](N)CC(C)C)c1
inhibition [1]: inactive
inhibition [2]: inactive
inhibition [5]: inactive

COC(=O)[C@H](Cc1ccc(O)cc1)NC(=O)c1ccc(N)c(N)c1
inhibition [1]: inactive
inhibition [2]: inactive

COC(=O)[C@H](Cc1ccc(O)cc1)NC(=O)c1ccc(N)c(NC(=O)[C@@H](N)Cc2ccc(O)cc2)c1
IC50 [4]: 110 µM

COC(=O)[C@H](CCCCN)NC(=O)c1ccc(N)c(NC(=O)[C@@H](N)COCc2ccccc2)c1
inhibition [1]: inactive
inhibition [2]: inactive
inhibition [5]: inactive

COC(=O)[C@H](CCCCN)NC(=O)c1ccc(N)c(NC(=O)[C@@H](N)CCc2ccc(O)cc2)c1
IC50 [4]: > 100 µM

CC(C)[C@H](NC(=O)c1ccc(N)c(NC(=O)[C@@H](N)Cc2ccc(O)cc2)c1)C(=O)O
IC50 [3]: > 100 µM
inhibition [2]: inactive

Nc1ccc(C(=O)O)cc1NC(=O)[C@@H](N)Cc1ccc(O)cc1
IC50 [4]: > 100 µM

Nc1ccc(C(=O)N[C@@H](Cc2c[nH]c3ccccc23)C(=O)O)cc1NC(=O)[C@@H](N)CCc1ccc(O)cc1
IC50 [3]: > 100 µM

NCCCC[C@H](NC(=O)c1ccc(N)c(NC(=O)[C@@H](N)Cc2ccc(O)cc2)c1)C(=O)O
inhibition [2]: inactive

COC(=O)c1ccc(NC(=O)[C@@H](N)Cc2ccc(O)cc2)c(N)c1
inhibition [2]: inactive

COC(=O)[C@H](CCCCN)NC(=O)c1ccc(N)c(NC(=O)[C@@H](N)CCCNC(=N)N)c1
inhibition [5]: inactive

CCCC[C@H](N)C(=O)Nc1ccc(C(=O)N[C@@H](CCCCN)C(=O)OC)cc1N
inhibition [2]: inactive

N=C(N)NCCC[C@H](N)C(=O)Nc1cc(C(=O)O)ccc1N
IC50 [3]: > 100 µM
inhibition [2]: inactive

CC(C)[C@H](NC(=O)c1ccc(N)c(NC(=O)[C@@H](N)CCCNC(=N)N)c1)C(=O)O
inhibition [2]: inactive

COC(=O)c1ccc(N)c(NC(=O)[C@@H](N)CCCNC(=N)N)c1
inhibition [2]: inactive

COC(=O)[C@H](CCCCN)NC(=O)c1ccc(N)c(NC(=O)[C@@H](N)CCc2ccc(OCc3ccccc3)cc2)c1
IC50 [4]: > 100 µM

COC(=O)c1ccc(NC(=O)[C@@H](N)CCCNC(=N)N)c(N)c1
inhibition [2]: inactive

COC(=O)[C@H](CCCCN)NC(=O)c1ccc(NC(=O)[C@@H](N)Cc2ccc(O)cc2)c(N)c1
IC50 [3]: > 100 µM
IC50 [4]: > 100 µM

Nc1cc(C(=O)N[C@@H](Cc2c[nH]c3ccccc23)C(=O)OCc2ccccc2)ccc1NC(=O)[C@@H](N)CCc1ccc(OCc2ccccc2)cc1
inhibition [2]: inactive

CCCC[C@H](N)C(=O)Nc1cc(C(=O)N[C@@H](Cc2ccc(O)cc2)C(=O)OC)ccc1N
IC50 [4]: > 100 µM

Nc1ccc(C(=O)N[C@@H](Cc2c[nH]c3ccccc23)C(=O)OCc2ccccc2)cc1NC(=O)[C@@H](N)CCc1ccc(OCc2ccccc2)cc1
IC50 [3]: > 100 µM
IC50 [4]: > 100 µM

COC(=O)[C@H](CCCCN)NC(=O)c1ccc(N)c(N)c1
inhibition [1]: inactive
IC50 [4]: > 100 µM

Nc1ccc(C(=O)O)cc1NC(=O)[C@@H](N)Cc1ccc(OCc2ccccc2)cc1
inhibition [1]: inactive
inhibition [2]: inactive

Nc1ccc(C(=O)N[C@@H](Cc2c[nH]c3ccccc23)C(=O)O)cc1NC(=O)[C@@H](N)Cc1ccc(O)cc1
IC50 [3]: 40 µM

CC(C)[C@H](NC(=O)c1ccc(N)c(NC(=O)[C@@H](N)Cc2ccc(O)cc2)c1)C(=O)OCc1ccccc1
inhibition [2]: inactive

Nc1ccc(C(=O)N[C@@H](Cc2c[nH]c3ccccc23)C(=O)O)cc1N
IC50 [4]: > 100 µM

CCCC[C@H](N)C(=O)Nc1cc(C(=O)OC)ccc1N
IC50 [4]: > 100 µM

COC(=O)[C@H](CCCNC(=N)N)NC(=O)c1ccc(N)c(N)c1
inhibition [1]: inactive

CC(C)[C@H](NC(=O)c1ccc(NC(=O)[C@@H](N)CCc2ccccc2)c(N)c1)C(=O)OCc1ccccc1
IC50 [3]: > 100 µM
inhibition [2]: inactive

COC(=O)[C@H](Cc1ccc(O)cc1)NC(=O)c1ccc(NC(=O)[C@@H](N)Cc2ccc(OCc3ccccc3)cc2)c(N)c1
inhibition [2]: inactive

Nc1ccc(C(=O)N[C@@H](Cc2c[nH]c3ccccc23)C(=O)OCc2ccccc2)cc1N
IC50 [3]: > 100 µM
inhibition [2]: inactive

COC(=O)[C@H](CCCN)NC(=O)c1ccc(N)c(NC(=O)[C@@H](N)CCc2ccccc2)c1
inhibition [1]: inactive
inhibition [2]: inactive
inhibition [5]: inactive

COC(=O)[C@H](CCCCN)NC(=O)c1ccc(N)c(NC(=O)[C@@H](N)CC(C)C)c1
inhibition [2]: inactive
inhibition [5]: inactive

COC(=O)[C@@H](NC(=O)c1ccc(N)c(NC(=O)[C@@H](N)Cc2ccc(O)cc2)c1)[C@@H](C)O
IC50 [4]: > 100 µM

COC(=O)c1ccc(N)c(NC(=O)[C@@H](N)Cc2ccc(O)cc2)c1
IC50 [3]: > 100 µM
inhibition [2]: inactive

CCCC[C@H](N)C(=O)Nc1ccc(C(=O)N[C@H](C(=O)OCc2ccccc2)C(C)C)cc1N
IC50 [4]: > 100 µM

COC(=O)c1ccc(NC(=O)[C@@H](N)CCc2ccccc2)c(N)c1
IC50 [4]: > 100 µM

COC(=O)c1ccc(NC(=O)[C@@H](N)CC(C)C)c(N)c1
IC50 [3]: > 100 µM
inhibition [2]: inactive
inhibition [5]: inactive
